Tests used:
Tyrosinase [1] = target: T1, Tyrosinase (Agaricus bisporus, UniProt O42713); experiment: Inhibition of mushroom tyrosinase using L-tyrosine as substrate
T1 sequence (O42713 whole entry): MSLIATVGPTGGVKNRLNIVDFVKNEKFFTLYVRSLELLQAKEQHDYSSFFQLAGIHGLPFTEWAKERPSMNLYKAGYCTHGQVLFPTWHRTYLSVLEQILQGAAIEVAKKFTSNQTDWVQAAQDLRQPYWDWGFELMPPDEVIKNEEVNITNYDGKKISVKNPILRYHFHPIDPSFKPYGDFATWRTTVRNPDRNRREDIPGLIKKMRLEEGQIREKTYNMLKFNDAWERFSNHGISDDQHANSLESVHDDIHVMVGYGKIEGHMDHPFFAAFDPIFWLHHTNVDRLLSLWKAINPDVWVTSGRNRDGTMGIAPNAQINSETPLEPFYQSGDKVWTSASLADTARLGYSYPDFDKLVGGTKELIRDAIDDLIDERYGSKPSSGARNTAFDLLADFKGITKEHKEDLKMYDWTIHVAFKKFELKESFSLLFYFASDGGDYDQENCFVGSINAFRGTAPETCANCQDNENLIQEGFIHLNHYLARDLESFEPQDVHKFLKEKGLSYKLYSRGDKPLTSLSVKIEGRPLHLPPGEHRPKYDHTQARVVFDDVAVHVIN

[2] = target: T2, Tyrosinase (Agaricus bisporus) (UniProt O42713); experiment: Non-competitive inhibition of mushroom tyrosinase using L-tyrosine as substrate by Lineweaver-Burk plots analysis
T2 sequence (whole entry): T1 sequence (O42713 whole entry)
How it was run: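 Absorbance at 475 nm read at 30 °C in PBS with 5% DMSO. Global nonlinear Michaelis–Menten fitting over four inhibition models gave Vmax, Km, Kic and Kiu, with the model chosen by minimal χ2.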

[3] = target: T2, Tyrosinase (Agaricus bisporus); experiment: Binding affinity to mushroom tyrosinase assessed as fluorescence quenching
[4] = Cytotoxicity against mouse B16F10 cells assessed as cell survival at 50 uM after 48 hrs by MTT assay; format: cell-based, B16-F10; details: read-out: Survival
[5] = target: T3, Tyrosinase (Mus musculus) (UniProt P11344); experiment: Inhibition of tyrosinase in mouse B16F10 cell lysates using DOPA as substrate relative to control; format: cell-free; parameters: concentration or dose not given beside the values; details: B16-F10, concentration not given here
T3 sequence (whole entry): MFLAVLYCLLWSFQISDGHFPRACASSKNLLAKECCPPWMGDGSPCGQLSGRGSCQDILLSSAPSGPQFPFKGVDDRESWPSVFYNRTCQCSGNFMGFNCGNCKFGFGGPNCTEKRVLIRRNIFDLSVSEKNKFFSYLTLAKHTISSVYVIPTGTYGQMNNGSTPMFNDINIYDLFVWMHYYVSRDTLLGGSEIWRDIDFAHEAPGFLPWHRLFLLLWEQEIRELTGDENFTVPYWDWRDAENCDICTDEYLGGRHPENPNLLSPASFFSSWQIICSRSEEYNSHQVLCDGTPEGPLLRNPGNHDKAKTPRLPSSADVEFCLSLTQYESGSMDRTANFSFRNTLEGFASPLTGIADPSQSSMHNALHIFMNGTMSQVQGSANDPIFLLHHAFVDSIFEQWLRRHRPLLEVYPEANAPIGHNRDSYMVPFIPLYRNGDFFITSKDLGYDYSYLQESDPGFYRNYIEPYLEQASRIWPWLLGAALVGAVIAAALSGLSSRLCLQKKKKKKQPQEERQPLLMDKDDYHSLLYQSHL

[6] = target: T3, Tyrosinase (Mus musculus); experiment: Inhibition of tyrosinase in mouse B16F10 cells assessed as remaining melanin production at 10 uM relative to control; details: B16-F10
[7] = target: T3, Tyrosinase (Mus musculus); experiment: Inhibition of tyrosinase in mouse B16F10 cells assessed as remaining melanin production at 20 uM relative to control; details: B16-F10
[8] = target: T3, Tyrosinase (Mus musculus); experiment: Inhibition of tyrosinase in mouse B16F10 cells assessed as remaining melanin production at 50 uM relative to control; details: B16-F10
Tyrosinase [9] = target: T1, Tyrosinase; experiment: Competitive inhibition of mushroom tyrosinase using L-tyrosine as substrate by Lineweaver-Burk plots analysis
How it was run: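 Global nonlinear Michaelis–Menten fitting over four inhibition models gave Vmax, Km, Kic and Kiu, with the model chosen by minimal χ2.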

## CCc1cc(C(N)=S)ccn1 [ETHIONAMIDE]
Tyrosinase [1]
  IC50: 4 µM
[2]
  Kic: 1.9 µM
[3]
  KSV: 9.5 ×10³ /M
[4]
  viability at 48 h, 50 µM: 106%
[5]
  inhibition: 88%
[6]
  residual activity: 107%
[7]
  residual activity: 104%
[8]
  residual activity: 104%

## NC(=S)c1ccccc1
Tyrosinase [1]
  IC50: 2.8 µM
[2]
  Kic: 0.7 µM
[3]
  KSV: 9.2 ×10³ /M
[4]
  viability at 48 h, 50 µM: 117%
[5]
  inhibition: 72%
[6]
  residual activity: 103%
[7]
  residual activity: 93%
[8]
  residual activity: 63%

## NC(=S)c1cccnc1
Tyrosinase [1]
  IC50: 7.5 µM
[2]
  Kic: 4.3 µM
[3]
  KSV: 8.5 ×10³ /M
[4]
  viability at 48 h, 50 µM: 108%
[5]
  inhibition: 83%
[6]
  residual activity: 109%
[7]
  residual activity: 104%
[8]
  residual activity: 106%

## CC(=S)Nc1ccccc1
Tyrosinase [1]
  IC50: 4.1 µM
Tyrosinase [9]
  Ki: 1.2 µM
[3]
  KSV: 8.3 ×10³ /M
[4]
  viability at 48 h, 50 µM: 116%
[5]
  inhibition: 42%
[6]
  residual activity: 91%
[7]
  residual activity: 75%
[8]
  residual activity: 57%

## NC(=S)Nc1ccccc1 [PHENYLTHIOUREA]
[3]
  KSV: 2.4 ×10³ /M
[4]
  viability at 48 h, 50 µM: 106%
[5]
  inhibition: 27%
[6]
  residual activity: 63%
[7]
  residual activity: 55%
[8]
  residual activity: 54%

## CC(=O)Nc1ccccc1 [ACETANILIDE]
Tyrosinase [1]
  IC50: > 1000 µM
[3]
  KSV: 1 ×10³ /M
[4]
  viability at 48 h, 50 µM: 116%
[5]
  inhibition: 99%
[6]
  residual activity: 105%
[7]
  residual activity: 103%
[8]
  residual activity: 102%

## CCCc1cc(C(N)=S)ccn1 [PROTIONAMIDE]
Tyrosinase [1]
  IC50: 4.5 µM
[2]
  Kic: 2.4 µM
[3]
  KSV: 10.2 ×10³ /M
[4]
  viability at 48 h, 50 µM: 121%
[5]
  inhibition: 84%
[6]
  residual activity: 105%
[7]
  residual activity: 103%
[8]
  residual activity: 100%

## NC(=S)c1ccncc1
Tyrosinase [1]
  IC50: 43.8 µM
[2]
  Kic: 22.3 µM
[3]
  KSV: 7.5 ×10³ /M
[4]
  viability at 48 h, 50 µM: 110%
[5]
  inhibition: 93%
[6]
  residual activity: 106%
[7]
  residual activity: 103%
[8]
  residual activity: 104%

## NC(=S)c1ccccn1
Tyrosinase [1]
  IC50: 14.4 µM
[2]
  Kic: 2.7 µM
[3]
  KSV: 9 ×10³ /M
[4]
  viability at 48 h, 50 µM: 105%
[5]
  inhibition: 78%
[6]
  residual activity: 98%
[7]
  residual activity: 80%
[8]
  residual activity: 56%

## NNC(=O)c1ccncc1 [ISONIAZID]
Tyrosinase [1]
  IC50: > 1000 µM
[3]
  KSV: 1.7 ×10³ /M
[4]
  viability at 48 h, 50 µM: 103%
[5]
  inhibition: 97%
[6]
  residual activity: 104%
[7]
  residual activity: 100%
[8]
  residual activity: 102%
